In PubChem BioAssay AID623869 (Vanderbilt High Throughput Screening Facility, 2012) one finds outcome data, which are given here for 60 molecules.

Hit rate of the full screen: of about 2,100 compounds, about 75 (4%) were called active.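 Rule for the calls: active = calcium fluorescence trace judged by eye to show a response, as agonist, enhancer of the glutamate response, or inhibitor; inactive = trace judged by eye to show no response.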 The full list was thinned out, with actives kept by preference.

This test deals with Metabotropic glutamate receptor 8 (Rattus norvegicus) (UniProt P70579). Put plainly: rat mGlu8 modulation via Gqi9 calcium signal, confirmation, counter-screen for GIRK activator project, cell-based, HEK293 rmGlu8, Gqi9 chimera, Fluo-4 calcium (AID 623869). Particulars: HEK293 rmGlu8/Gqi9 calcium flux, Fluo-4 fluorescence; glutamate at EC20 added after compound. In a few lines: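 Material: rat mGlu8 HEK-293 cells with transient Gqi9. Medium: HEPES-buffered HBSS, pH 7.4. Compound: one dose, 20 µM addition solution, 0.2% DMSO. Schedule: compound 4 min before glutamate, then 2 min recording. Technique: Fluo-4 calcium fluorescence sampled at 1 Hz.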
Chain of Metabotropic glutamate receptor 8 (Rattus norvegicus) (P70579 whole entry, looked up): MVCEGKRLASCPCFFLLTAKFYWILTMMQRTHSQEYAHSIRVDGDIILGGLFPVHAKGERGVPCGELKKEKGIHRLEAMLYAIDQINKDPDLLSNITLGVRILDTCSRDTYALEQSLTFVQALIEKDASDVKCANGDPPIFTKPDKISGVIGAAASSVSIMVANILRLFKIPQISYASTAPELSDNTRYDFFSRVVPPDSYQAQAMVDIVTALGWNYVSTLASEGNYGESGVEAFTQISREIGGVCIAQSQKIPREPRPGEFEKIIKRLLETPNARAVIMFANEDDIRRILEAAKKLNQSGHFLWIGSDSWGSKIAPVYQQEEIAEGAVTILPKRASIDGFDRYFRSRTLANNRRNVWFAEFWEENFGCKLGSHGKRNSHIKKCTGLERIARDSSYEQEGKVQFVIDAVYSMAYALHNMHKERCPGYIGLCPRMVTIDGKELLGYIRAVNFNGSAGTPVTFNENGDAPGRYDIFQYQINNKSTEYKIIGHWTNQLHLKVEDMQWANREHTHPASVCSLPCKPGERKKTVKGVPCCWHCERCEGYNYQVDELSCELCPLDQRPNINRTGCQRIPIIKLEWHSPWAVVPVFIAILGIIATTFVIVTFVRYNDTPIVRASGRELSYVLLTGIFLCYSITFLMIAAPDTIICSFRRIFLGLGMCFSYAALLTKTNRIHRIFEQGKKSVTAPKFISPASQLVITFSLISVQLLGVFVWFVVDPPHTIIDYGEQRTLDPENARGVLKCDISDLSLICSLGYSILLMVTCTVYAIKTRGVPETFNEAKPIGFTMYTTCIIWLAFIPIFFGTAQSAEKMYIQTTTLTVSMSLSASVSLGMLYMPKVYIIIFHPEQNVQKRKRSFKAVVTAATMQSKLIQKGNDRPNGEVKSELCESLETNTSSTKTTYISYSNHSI
For orientation: Counterscreens check selectivity or assay interference.
Consider `COC(=O)C(C)N(C(=O)c1cccc2ccccc12)c1c(C)cccc1C` (stereo not given), for which the outcome is “inactive; 0”.
With `O=C1CN(C(=O)CSc2nc3cc(Cl)ccc3c(=O)n2Cc2ccccc2)c2ccccc2N1`, the outcome was “inactive; 0”.
For the molecule `O=c1c2ccccc2[nH]c(=S)n1CCCN1CCN(C2CCCCC2)CC1`, the outcome was “inactive; 0”.
As for `Cc1ccc(C)c(C(=O)c2c(C)nc3sccn23)c1`, the outcome is “active; -1”.
With `COc1ccc(NC(=O)C(=O)NNC(=O)c2cccs2)cc1`, the outcome is “inactive; 0”.
Consider `COC(=O)c1sc(NC(=S)NC(=O)c2ccccc2Cl)nc1C`, for which the outcome was “inactive; 0”.
For `Cc1ccc(C)c(NC(=S)NNC(=O)c2cc3c(s2)CCC(C)C3)c1` (stereo not given), the outcome was “inactive; 0”.
Then `C=CCNC(=S)Nc1sc2c(c1C(=O)OCC)CC(C(C)C)OC2` (stereo not given), with “inactive; 0”; and `Cc1nc(SC2CCOC2=O)c2c(C)c(C)sc2n1` (stereo not given), with “inactive; 0”.
With `Cc1cccc(NC(=O)NC(=S)NC(=O)c2ccccc2)c1` the entry was “inactive; 0”.
On to `CCOC(=O)c1sc(NC(=S)NC(=O)c2ccco2)nc1C`, for which the outcome was “inactive; 0”.
Regarding `Cn1c(=O)c2c(nc3sccn32)n(C)c1=O`, the outcome is “inactive; 0”.
As for `COC(=O)c1cc(CSc2nc3ccc(C)cc3[nH]2)oc1C`, the outcome is “inactive; 0”.
Take `CC(C)CNC(=S)NC(=O)c1ccccc1Cl`: the outcome was “inactive; 0”.
Then `CCn1c(=O)c(C(=O)NCCCO)c(O)c2ccccc21`, with “active; 2”.
With `O=C(NC(=S)N1CCCc2ccccc21)c1ccc([N+](=O)[O-])cc1` the entry was “inactive; 0”; with `O=c1c2ccccc2nc(-c2cccc(Cl)c2)n1O`, “inactive; 0”; with `Cc1ccccc1C(=O)NC(=S)NCCc1ccccc1`, “active; -1”.
With `O=C(NC(=S)Nc1ccccc1)c1csnn1`, the outcome is “inactive; 0”.
Consider `FC(F)(F)c1cccc(NC(=S)NCc2ccccc2)c1`, for which the outcome is “inactive; 4”.
`Cc1ccccc1OCC(=O)NNC(=S)NC(=O)c1ccco1`: the outcome was “active; 1”.
`COc1ccc(NC(=O)C(=O)NNC(=O)c2cccs2)c(OC)c1`: the outcome is “inactive; 0”.
With `Cc1cc(NC(=O)CSc2nc3ccccc3c(=O)n2Cc2ccccc2)no1` the entry was “inactive; 0”; with `CCc1nc(N2CCOCC2)c(C#N)c2c1CCCC2`, “active; 2”; with `CCSc1ccccc1C(=O)Nc1cccnc1`, “inactive; 0”.
With `CCOC(=O)c1c(NS(=O)(=O)c2ccc(Br)cc2)sc2c1CCC2` the entry was “inactive; 0”; with `Cc1ccccc1NC(=S)NNC(=O)c1csc2c1CCC(C)C2` (stereo not given), “inactive; 0”; with `CCOc1cc(-c2noc(-c3cccnc3)n2)ccc1OC`, “inactive; 0”.
With `CCc1ccc(Nc2nc3ccccc3c(=O)s2)cc1` the entry was “inactive; 0”; with `Cc1cccc(C(=O)NNC(=O)C(=O)NC(C)(C)C)c1`, “inactive; 0”; with `COc1ccc(-c2cc(C(F)(F)F)c3c(n2)sc2c(O)cc(=O)[nH]c23)c(OC)c1`, “active; 2”.
Turning to `O=C(NNC(=S)Nc1cccc2ccccc12)c1cccc(Br)c1`, the outcome is “inactive; 0”.
For the molecule `CC1(C)Cc2c(sc3[nH]c(=S)n(Cc4ccco4)c(=O)c23)CO1`, the outcome is “inactive; 0”.
With `CCOC(=O)c1c(NC(=O)CSc2nnc(-c3ccncc3)n2Cc2ccco2)sc(C(C)=O)c1C` the entry was “inactive; 0”; with `Cc1ccc(C)c(NC(=S)NNC(=O)c2csc3c2CCCC3)c1`, “inactive; 0”.
Then `Cc1ccc(C)c(NC(=S)NNC(=O)c2csc(C(C)C)c2)c1`, with “inactive; 0”; and `CC(=O)c1c(N2CCCC2)[nH]c(-c2ccccc2)nc1=S`, with “active; 2”.
Take `C=CCn1c(=S)[nH]c2ccccc2c1=O`: the outcome was “inactive; 0”.
With `CCCCN(CCCC)C(=S)NC(=O)c1ccccc1Cl`, the outcome is “inactive; 0”.
Turning to `C=CCn1c(=S)[nH]c2sc3c(c2c1=O)CCC3`, the outcome is “inactive; 0”.
With `Cc1cccc(C(=O)NC(=S)NNC(=O)c2cccs2)c1` the entry was “active; 1”; with `CCc1ccc(NC(=S)NNC(=O)c2ccccc2OC(F)F)cc1`, “inactive; 0”; with `O=C1NC(=O)/C(=C\c2ccccc2Oc2ccc(F)c(F)c2)S1`, “inactive; 0”.
With `COC(=O)c1ccc(NS(=O)(=O)c2ccc(SC)cc2)cc1` the entry was “inactive; 0”.
With `C/C(=N/NC(=O)c1cc(Cl)ccc1O)C12CC3CC(CC(C3)C1)C2` the entry was “active; 1”; with `CCCCOc1ccc(C(=O)NNC(=S)NC(=O)CC)cc1`, “inactive; 0”; with `COc1ccc(C(=O)NC(=S)N(Cc2ccccc2)Cc2ccccc2)cc1`, “inactive; 0”.
On to `CCCn1c(=O)c2ccccc2n2c(SCCOc3ccccc3F)nnc12`, for which the outcome was “active; 2”.
For the molecule `CCn1c(SCC(N)=O)nc2sc3c(c2c1=O)CCCC3`, the outcome was “inactive; 0”.
For `O=C(COc1ccccc1)NC(=S)N1CCc2ccccc21`, the outcome was “inactive; 0”.
In the case of `S=c1[nH]cnc2scc(-c3ccccc3)c12`, the outcome was “inactive; 0”.
Turning to `FC(F)(F)c1cccc(N2CCN(C(=S)NC3CCCCC3)CC2)c1`, the outcome was “inactive; 0”.
With `O=c1c2ccccc2[nH]c(=S)n1CCN1CCN(Cc2ccccc2)CC1` the entry was “inactive; 0”; with `Cc1cccc(NC(=S)N/C(=N/S(=O)(=O)c2ccccc2)c2ccccc2)c1`, “inactive; 0”.
For the molecule `CCCN(CCC)C(=S)NC(=O)c1ccc(-c2ccccc2)cc1`, the outcome is “inactive; 0”.
Then `CCCN(CC1CC1)C(=S)Nc1ccc(Oc2ccccc2)cc1`, with “inactive; 0”.
Then `CCC(Sc1ccc2nnc(-c3ccc(F)cc3)n2n1)C(=O)OC` (stereo not given), with “inactive; 0”; and `COc1ccc(-c2nnc(NC(=O)c3ccc(F)cc3)o2)cc1`, with “inactive; 0”.
With `CCOC(=S)NC(=O)c1sc2ccccc2c1Cl` the entry was “inactive; 0”; with `CCNC(=S)Nc1nc2c(cc1C(=O)OCC)CCCC2`, “active; 2”.
